# Most compounds without a hit are left out; they make up all but 2.5% or so of the library.
# T cell HTS: modulators of CD8 T cell-vesicle binding, primary screen, mouse 2C CD8+ T cells, flow cytometry | 2C CD8+ T cell-vesicle binding; stronger effect = lower value | response (vesicle binding), % at 7 µM | hit rate 0.068% among 330,000 | AID 2052, 2009;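 active = response, share of CD8 T cells binding vesicles, and their 90th percentile fluorescence all below set limits, cut at about 80% in these data, passing the limit was not always enough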;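 note: values below 100% mean blocked vesicle binding to the CD8+ T cells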
#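 Also added: QL9-peptide-loaded Drosophila micro-vesicles bearing Ld, ICAM-1 and B7-1; Test system: purified 2C TCR transgenic mouse naive CD8+ T cells; Measured by: cytometric PE anti-B7-1 and Alexa647 anti-CD8 signals after 1% paraformaldehyde fixation; Timing: binding step 1.5 h, 37 °C, antibody labelling 20 min, ice.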
# MEKK2wt PB1 HTS: modulators of MEK5 binding to wildtype MEKK2, primary screen, biochemical, multiplex bead flow cytometry, Alexa488-MEK5; Alexa488-MEK5 binding to MEKK2 WT; actives lie on both sides; binding response (% of control), % at 10 µM; hit rate 1.1% among 290,000; AID 1531, 2009; in the data active = binding response below about 67% or above about 130%
# MEKK2 mut-MEK5: MEK5 binding signal on mutant MEKK2 PB1, primary screen, biochemical, multiplex bead flow cytometry, Alexa488-MEK5. percent response, % at 10 µM. Alexa488-MEK5 binding to MEKK2 mutant. hit rate 0.35% among 290,000; in the data active = percent response above about 24%, passing the limit was not always enough
# UCH37 inh: inhibitors of human UCH37 deubiquitinase, primary screen, biochemical, Ub-AMC cleavage, fluorescence. AID 588478, 2011. purified proteasome/UCH37. inhibition, % (test concentration not listed). hit rate 0.33% among 330,000. Ubiquitin carboxyl-terminal hydrolase isozyme L5 (Homo sapiens), Q9Y5K5;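 active = mean inhibition over replicate wells above about 20%, limit read from the data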;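 note: 0% = compound-free wells with enzyme and 100% = wells lacking proteasome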
#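 system = Proteasome-associated human UCH37 deubiquitinase | amount = 0.15 nM proteasome as dispensed | medium = pH 7.4 Tris-HCl (50 mM) with ovalbumin, ATP-MgCl2, DTT | incubation = 30 min preincubation with enzyme, 25 min cleavage at room temperature | detection = AMC fluorescence 355/460 nm | read-out basis = percent inhibition | controls = no-proteasome and no-compound wells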
# Rce1 inhib: yeast Rce1p protease inhibitors, primary screen, biochemical, fluorescence, cell-free homogeneous. yeast membranes, quenched prenylated peptide cleavage fluorescence. calls only. hit rate 0.27% among 290,000. AID 2563, 2010;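 active = fall in fluorescence gain of 50% or more versus controls, with final raw signal at or below 3038400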;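 note: plate controls were neutral control wells for no effect and wells lacking membranes for full effect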
# MEKK3 PB1 HTS: modulators of MEKK3-MEK5 PB1 binding, primary screen, biochemical, wildtype MEKK3, multiplex bead flow cytometry, Alexa488-MEK5 | Mitogen-activated protein kinase kinase kinase 3 (Homo sapiens), Q99759 | bead-based flow cytometry, Alexa488-MEK5 binding to MEKK3; actives lie on both sides; 0 = blocked by unlabeled MEK5, 100 = vehicle | AID 1529, 2009 | hit rate 1.4% among 290,000 | binding response (% of control), % at 10 µM;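 active = binding response more than 3 SD above or below the average of its plate-row segment, actives on both sides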;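 note: Alexa488 bead fluorescence after subtracting the streptavidin-only scavenger bead signal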
# Target sequence (Q99759 whole entry, looked up): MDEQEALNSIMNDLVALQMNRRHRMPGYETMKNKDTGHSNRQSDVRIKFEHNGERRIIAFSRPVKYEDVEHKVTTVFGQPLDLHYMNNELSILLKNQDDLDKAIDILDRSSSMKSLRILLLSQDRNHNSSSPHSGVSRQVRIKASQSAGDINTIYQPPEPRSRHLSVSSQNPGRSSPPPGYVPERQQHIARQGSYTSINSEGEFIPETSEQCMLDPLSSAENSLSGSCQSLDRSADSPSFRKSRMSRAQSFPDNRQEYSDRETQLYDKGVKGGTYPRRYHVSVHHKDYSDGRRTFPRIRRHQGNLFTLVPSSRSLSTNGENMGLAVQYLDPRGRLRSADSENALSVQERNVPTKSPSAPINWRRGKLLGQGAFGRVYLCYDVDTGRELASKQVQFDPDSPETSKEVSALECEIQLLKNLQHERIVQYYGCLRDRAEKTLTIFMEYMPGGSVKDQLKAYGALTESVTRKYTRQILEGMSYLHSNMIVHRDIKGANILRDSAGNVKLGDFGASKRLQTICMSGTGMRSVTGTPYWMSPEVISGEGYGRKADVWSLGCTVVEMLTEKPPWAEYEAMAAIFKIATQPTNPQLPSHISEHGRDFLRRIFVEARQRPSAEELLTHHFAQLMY
# An asterisk follows results filed as active; i = inactive; . = no result shown; + = active, no number; [ ] = another dose, or the depositor's remark.
SMILES,T cell HTS,MEKK2wt PB1 HTS,MEKK2 mut-MEK5,UCH37 inh,Rce1 inhib,MEKK3 PB1 HTS
CC(=NNC(=S)Nc1ccc(C)c(C)c1)c1ccc(N2CCOCC2)cc1,.,.,.,-9,.,.
Cc1cc(Cl)ccc1OCC(=O)Nc1ccccc1N1CCOCC1,390,107,3,0,.,109
CCC(C)Nc1nc(-c2c[nH]c3ccccc23)cs1 (stereo not drawn),148,-19*,8,.,i,78*[inhibitor]
CCCCC[n+]1ccn(C2=C([O-])c3ccccc3C(=O)/C2=N\S(=O)(=O)c2ccccc2)c1,352,106,3,24*,i,104
CC(=O)Nc1ccc(NC2=CC(=NS(=O)(=O)c3cccs3)c3ccccc3C2=O)cc1,.,.,.,29*,.,.
Nc1nc(-c2cccnc2)nn1C(=O)c1ccc(Cl)cc1,.,-3.0*,2,0,i,96
CCOc1ccc(-n2c(SCc3ccc(C#N)cc3)nnc2-c2cccnc2)cc1,274,94,0,5,i,98
Cc1c(Cl)cccc1-n1c(SCC(=O)NCc2cccs2)nnc1-c1ccncc1,370,106,3,1,i,104
CC(C)OC(=O)c1c(N)n(CCCN2CCOCC2)c2nc3ccccc3nc12,337,101,3,i,+,101
CCOC(=O)N1CCN(C(=O)COC(=O)Cc2ccc(Cl)cc2)CC1,245,98,-2,7,i,99
CN1CCN(C(=S)c2cn(CCOc3ccccc3F)c3ccccc23)CC1,233,-9.0*,4,2,i,102
CCc1ccc2oc(C(=O)NCC(c3ccc(OC)cc3)N3CCCCC3)c(C)c2c1 (stereo not drawn),i,131,26*,6,i,104
CC(C)CN(Cc1cc(=O)oc2cc3c(cc12)CCCC3)CC(C)C,76*,98,5,1,i,102
Cc1cccc(C=NNC(=O)c2cccc([N+](=O)[O-])c2)n1,.,.,.,5,.,.
Cc1cc(-c2ccccc2)n2nc(C)c(C#N)c2n1,406,96,-3,-130,+,97
O=[N+]([O-])c1ccccc1C=NN1CCN(c2ccccc2)CC1,.,.,.,0,.,.
COc1ccc(C(=O)ON=C(N)Cc2ccc(Cl)cc2)cc1OC,.,.,.,-1,.,.
Cc1ccc(SCCC(=O)NN=Cc2ccncc2)cc1,.,.,.,2,.,.
CCNC(=S)NNC(=O)CCn1cc(C)cn1,352,110,10,.,+,118
COC(=O)NN=Cc1cn(CCOc2ccccc2)c2ccccc12,.,.,.,2,.,.
COc1ccc(S(=O)(=O)NCCN2CCOCC2)cc1[N+](=O)[O-],242,-11*[inhibitor],-32,0,i,0.0*[inhibitor]
COc1cc(/C=N/NC(=O)c2ccc(NS(=O)(=O)c3cccs3)cc2)cc(OC)c1O,80*,.,.,.,.,.
CC(C)(C)c1ccc(OCC(=O)NN=CC2CC=CCC2)cc1 (stereo not drawn),.,.,.,0,.,.
CC(C)Cn1c(=O)c(C(=O)NN=Cc2cccc(F)c2)c(O)c2ccccc21,.,.,.,4,.,.
COc1ccc2sc(N(CCCN(C)C)C(=O)c3ccc(S(=O)(=O)N4CCc5ccccc5C4)cc3)nc2c1,184,.,.,.,i,.
SMILES,T cell HTS,MEKK2wt PB1 HTS,MEKK2 mut-MEK5,UCH37 inh,Rce1 inhib,MEKK3 PB1 HTS
Cn1cc(CN2CCC(n3nccc3NC(=O)c3ccccc3Cl)CC2)c2ccccc21,112,155*,19,5,i,103
COc1cc2c(cc1NC(=O)c1cc(-c3ccncc3)nc3ccccc13)oc1ccccc12,255,16*,17,4,i,92
COc1ccccc1N1CCN(c2ncc(C(=O)N3CCN(c4cccc(Cl)c4)CC3)c3ccccc23)CC1,166,101,0,-239,+,102
CCS(=O)(=O)N1CCN(C2CCC(c3ccccc3)CC2)CC1 (stereo not drawn),237,110,5,4,+,120
CC(=O)c1c(O)c2ccccc2n(Cc2ccccc2)c1=O,58*,97,3,0,i,93
COc1ccccc1/C=C/C(=O)NCC(=O)NN=Cc1ccc(C)o1,.,.,.,-15,.,.
COc1ccc([N+](=O)[O-])cc1NC(=O)C(C)Sc1nc(-c2ccccc2)cs1 (stereo not drawn),0.0*,99,9,3,i,103
O=C1c2ccccc2C(=O)c2c1cccc2-n1nnc2ccccc21,336,104,2,0,i,108
CC1CCCC(NCC(O)COC(c2ccc(F)cc2)c2ccc(F)cc2)C1C (stereo not drawn),258,143*,7,1,i,101
CN1CCN(C(=S)NC(=O)c2ccccc2Cl)CC1,336,108,10,0,+,104
CN(C)CCCN(C(=O)c1ccc(S(=O)(=O)N2CCc3ccccc3C2)cc1)c1nc2c(F)cccc2s1,268,208*,45*,4,i,109
CN(C)/C(CN1CCN(C=O)CC1)=C1\N=C(c2ccccc2)OC1=O,389,99,2,20*,i,103
C(/C=C/c1ccccc1)=NN1CCN(c2ccccc2)CC1,.,.,.,3,.,.
CCCCn1c(N)c(S(=O)(=O)c2ccc(C)cc2)c2nc3ccccc3nc21,68,91,-2,-297,i,98
C/C(C=NNC(=O)c1ccncc1)=C\c1ccco1,.,.,.,23*,.,.
Cc1c(Cl)c([N+](=O)[O-])nn1CCCC(=O)N1CCN(c2ccccc2)CC1,333,99,1,3,i,97
COc1cccc2c1C(=O)c1c(O)c3c(c(O)c1C2=O)C[C@@](O)(C(=O)CO)C[C@@H]3O[C@H]1C[C@H](N)[C@@H](O)[C@H](C)O1,156,7.0*,11,2,i,99
O=c1c2ccccc2nc(NN=Cc2ccc(O)cc2)n1O,.,.,.,6,.,.
COC(=O)c1ccc2c(=O)[nH]c(CSc3nc(C)cs3)nc2c1,308,103,-1,0,i,99
COc1ccc(C(C)=O)cc1COC(=O)CNC(=O)C1CCCCC1,207,.,.,4,.,.
Cc1ccc(C(=O)n2nnc3ccccc32)cc1,506,103,5,.,i,104
O=C1CCCN1CC(O)CS(=O)(=O)c1ccccc1 (stereo not drawn),330,102,0,4,+,101

# Screens deposited in PubChem by several laboratories.
